{"data": "Measured values from different studies", "target": "Mitogen-activated protein kinase 10 (MAPK10, Homo sapiens, UniProt P53779)", "note": "Protocols differ between the studies behind these lines."}
{"Compound": "O=C(c1ccc(Nc2ncc(Cl)c(-c3cc4ccccc4s3)n2)cc1)N1CCC(N2CCCC2)CC1", "read-out": "binding", "technique": "competition with immobilised ligand", "tested at": "1 µM", "remaining binding [%]": 5.8}
{"Compound": "CO[C@H]1CC[C@H](CNc2ccc(S(=O)(=O)NC(=O)c3ccc(N4CCN(CC5=C(c6ccc(Cl)cc6)CC(C)(C)CC5)CC4)cc3Oc3cnc4[nH]ccc4c3)cc2[N+](=O)[O-])CC1", "read-out": "cell-free assay", "technique": "competition with immobilised ligand", "tested at": "1 µM", "remaining binding [%]": 77}
{"Compound": "CN(C)c1nccc(-c2cnn3ncccc23)n1", "read-out": "binding", "tested at": "1 µM", "remaining binding [%]": 49}
{"Compound": "O=C(c1ccc(Nc2nccc(-c3cc4ccccc4s3)n2)cc1)N1CCC(N2CCCC2)CC1", "read-out": "binding", "technique": "competition with immobilised ligand", "tested at": "1 µM", "remaining binding [%]": 12}
{"Compound": "CS(=O)(=O)NCC[C@H](NC(=O)c1cncc2c1cnn2-c1ccc(F)cc1)c1ccnc(S(C)(=O)=O)c1", "read-out": "cell-free assay", "technique": "competition with immobilised ligand", "tested at": "1 µM", "remaining binding [%]": 100}
{"Compound": "O=C(Nc1c[nH]nc1C(=O)NC1CCNCC1)c1cc(F)cc(F)c1", "read-out": "binding", "technique": "competition with immobilised ligand", "tested at": "1 µM", "remaining binding [%]": 100}
{"Compound": "CCC(=N\\O)/C(C)=C/c1ccc(F)cc1", "read-out": "cell-free assay", "technique": "competition with immobilised ligand", "tested at": "1 µM", "remaining binding [%]": 100}
{"Compound": "c1cncc(-c2cccc(Nc3nccc(NC4CCCCC4)n3)c2)c1", "read-out": "binding", "technique": "competition with immobilised ligand", "tested at": "10 µM", "remaining binding [%]": 51}
{"Compound": "F[C@@H]1CCN(c2nccc(-c3cnn4ncccc34)n2)C1", "read-out": "binding", "tested at": "1 µM", "remaining binding [%]": 87}
{"Compound": "O=C(N1CCS(=O)(=O)CC1)N1C[C@H](c2ccc(OC(F)(F)F)cc2)C[C@H](c2nc(C3CC3)no2)C1", "read-out": "cell-free assay", "technique": "competition with immobilised ligand", "tested at": "1 µM", "remaining binding [%]": 79}
{"Compound": "C[C@H]1CCN(c2nccc(-c3cnn4ncccc34)n2)C1", "read-out": "binding", "tested at": "1 µM", "remaining binding [%]": 32}
{"Compound": "Cc1ccc(-c2cnc([C@@]3(O)CC[C@H](C(=O)O)C(C)(C)C3)s2)cc1Nc1cccc(C(F)(F)F)n1", "read-out": "binding", "technique": "competition with immobilised ligand", "tested at": "1 µM", "remaining binding [%]": 37.5}
{"Compound": "Nc1ncc2c(n1)-c1c([nH]c3ccc(C#CC4CC4)cc13)CCCC2", "read-out": "binding", "technique": "competition with immobilised ligand", "tested at": "1 µM", "remaining binding [%]": 76}
{"Compound": "N[C@@H]1CCN(c2nccc(-c3cnn4ncccc34)n2)C1", "read-out": "binding", "tested at": "1 µM", "remaining binding [%]": 52}
{"Compound": "O=C(N[C@H]1CCCCC/C=C\\C2C[C@@]2(C(=O)O)NC(=O)[C@@H]2C[C@@H](Oc3ccncc3)CN2C1=O)OC1CCCC1 (stereo partly drawn)", "read-out": "binding", "technique": "competition with immobilised ligand", "tested at": "1 µM", "remaining binding [%]": 81}
{"Compound": "C[C@@H]1CN(c2ccc3ncc(-c4ccc5[nH]nc(C6CC6)c5c4)n3n2)C[C@H](C)O1", "read-out": "binding", "technique": "competition with immobilised ligand", "tested at": "50 nM", "remaining binding [%]": 85}
{"Compound": "CN(CCCC(F)(F)F)c1nccc(-c2cnn3ncccc23)n1", "read-out": "binding", "tested at": "1 µM", "remaining binding [%]": 97}
{"Compound": "COc1cnc(Nc2cccc(S(N)(=O)=O)c2)nc1N1CCN(c2ccccc2)C(=O)C1", "read-out": "binding", "technique": "competition with immobilised ligand", "tested at": "1 µM", "remaining binding [%]": 63}
{"Compound": "Cc1cnn2ncc(-c3ccnc(N(C)C)n3)c2c1", "read-out": "binding", "tested at": "1 µM", "remaining binding [%]": 71}
{"Compound": "Cc1nc(N2CC[C@@H](O)C2)ncc1-c1cc(C(F)(F)F)cc2[nH]ncc12", "read-out": "binding", "technique": "competition with immobilised ligand", "tested at": "1 µM", "remaining binding [%]": 72}
{"Compound": "CC1CCCN1c1nccc(-c2cnn3ncccc23)n1 (stereo not drawn)", "read-out": "binding", "tested at": "1 µM", "remaining binding [%]": 79}
{"Compound": "O=C(NCCCN1CCOCC1)c1ccc(Nc2ncc(Cl)c(-c3ccc(Cl)s3)n2)cc1", "read-out": "binding", "technique": "competition with immobilised ligand", "tested at": "1 µM", "remaining binding [%]": 4.7}
{"Compound": "COC(=O)Nc1nc2ccc(C(=O)c3ccccc3)cc2[nH]1", "read-out": "cell-free assay", "technique": "competition with immobilised ligand", "tested at": "10 µM", "remaining binding [%]": 3}
{"Compound": "CNC(=O)[C@@H]1CC[C@@H](n2c(-c3ccc4cnccc4c3)nc3ccc(C(=O)NCc4cccc(C(N)=O)c4)cc32)C1", "read-out": "binding", "technique": "competition with immobilised ligand", "tested at": "1 µM", "remaining binding [%]": 84}
